Measured values from ChEMBL document CHEMBL3817814, “Development and Characterization of a Potent Free Fatty Acid Receptor 1 (FFA1) Fluorescent Tracer” (J Med Chem, 2016).

What was measured:
[1] = biological target: T1, Free fatty acid receptor 1 (Homo sapiens, UniProt O14842); test: Agonist activity at eYFP-tagged FFA1 receptor (unknown origin) expressed in human Flp-In T-REX-293 cells measured for 90 secs by Fura-2 AM dye based calcium mobilization assay; format: functional, cell-based
Outline: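 Flp-In T-REx 293 cells with doxycycline-inducible FFA1-eYFP were plated 50,000/well and induced with 100 ng/ml doxycycline 24 h before assay. Cells were Fura-2 AM loaded 45 min, washed three times and kept 15 min in HBSS. […] Mean ± S.E.M., n=3.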

[2] = biological target: T1, Free fatty acid receptor 1; test: Agonist activity at human C-terminal eYFP-tagged FFA1 receptor expressed in HEK-293 cells assessed as beta-arrestin2 recruitment incubated for 5 mins by BRET assay relative to TUG-770; format: cell-based; conditions: HEK293
[3] = biological target: T1, Free fatty acid receptor 1; test: Agonist activity at FFA1 receptor (unknown origin) expressed in human […] cells measured for 90 secs by Fura-2 AM dye based calcium mobilization assay relative to TUG-770; format: functional, cell-based
Outline: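 Untagged FFA1 constitutively expressed in N1-FFA1 cells, plated 15,000/well 24 h ahead. Cells loaded 45 min with Fura-2 AM, washed three times, then held 15 min in HBSS. Emission at 510 nm from 340/380 nm excitation was recorded before and for 90 s after compound addition. The peak 340/380 ratio gave concentration-response curves.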

[4] = biological target: T1, Free fatty acid receptor 1; test: Displacement of 3-(2-Fluoro-4-((2'-methyl-4'-(2-(2-((7-nitrobenzo[c][1,2,5]-oxadiazol-4-yl)amino)ethoxy)ethoxy)-[1,1'-biphenyl]-3-yl)-methoxy)phenyl)propanoic acid from N-terminal NLUC-tagged FFA1 receptor (unknown origin) expressed in human Flp-In T-REX-293 cell membrane coexpressing mGluR5 incubated for 1 hr by equilibrium BRET assay; format: cell membranes
[5] = biological target: T1, Free fatty acid receptor 1; test: Agonist activity at human C-terminal eYFP-tagged FFA1 receptor expressed in HEK-293 cells assessed as beta-arrestin2 recruitment incubated for 5 mins by BRET assay; format: cell-based, HEK293
[6] = biological target: T1, Free fatty acid receptor 1; test: Binding affinity to N-terminal NLUC-tagged FFA1 receptor (unknown origin) expressed in human Flp-In T-REX-293 cell membrane coexpressing mGluR5 incubated for 1 hr by equilibrium BRET assay; format: cell membranes
Outline: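 Membranes from NLUC-FFA1 Flp-In T-REx 293 cells (induced 24 h, 100 ng/ml doxycycline) were used at 5 µg protein/well in 50 mM HEPES, 100 mM NaCl, 10 mM CaCl2, 10 mM MgCl2. Varying tracer concentrations, up to 100 nM, were incubated 1 h at 25 °C, with 10 µM unlabeled agonist defining non-specific binding. Nano-Glo (1:800 final) was added, then 460/545 nm emission read after 5 min. Kd came from saturation fits.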

[7] = biological target: T1, Free fatty acid receptor 1; test: Binding affinity to N-terminal NLUC-tagged FFA1 receptor (unknown origin) expressed in human Flp-In T-REX-293 cell membrane coexpressing mGluR5 preincubated for 5 mins followed by TUG-905 addition measured after 15 mins by kinetic BRET assay; format: cell membranes
Outline: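 Membranes (2.5 µg protein/well) were pre-incubated 5 min at 25 °C with Nano-Glo (1:800 final), and 460/545 nm emission was read every 20 s at 25 °C. After 60 s, tracer (100 nM final) was injected; 5 min later 10 µM unlabeled agonist was injected and reading continued 15 min. Non-specific signal from wells pre-dosed with unlabeled agonist was subtracted, giving koff and kon.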

[8] = biological target: T1, Free fatty acid receptor 1; test: Agonist activity at FFA1 receptor (unknown origin) expressed in human […] cells measured for 90 secs by Fura-2 AM dye based calcium mobilization assay; format: functional, cell-based
Outline: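 N1-FFA1 cells constitutively expressing untagged FFA1 were plated 24 h before the assay. They were loaded with Fura-2 AM for 45 min, washed three times, and held 15 min in HBSS. Fura-2 emission at 510 nm (340 or 380 nm excitation) was read before and for 90 s after compound addition. The peak 340/380 ratio gave concentration-response curves for potency.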

T1 sequence (O14842 whole entry): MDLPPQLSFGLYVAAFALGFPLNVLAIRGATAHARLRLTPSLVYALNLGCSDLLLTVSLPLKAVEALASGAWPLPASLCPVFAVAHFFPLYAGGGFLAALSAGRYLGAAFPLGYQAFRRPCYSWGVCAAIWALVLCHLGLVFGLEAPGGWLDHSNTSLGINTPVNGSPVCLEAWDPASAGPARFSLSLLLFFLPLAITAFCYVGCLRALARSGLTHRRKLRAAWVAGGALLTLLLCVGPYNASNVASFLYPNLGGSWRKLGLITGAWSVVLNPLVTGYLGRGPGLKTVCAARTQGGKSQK

Structure (SMILES) | Emax [2] [%] | Ki [4] [nM] | EC50 [5] [nM] | also measured
O=C(O)CCc1ccc(C#Cc2cccc(OCCOCCNc3ccc([N+](=O)[O-])c4nonc34)c2)cc1F |  |  |  | EC50 [1]: > 1000 nM
Cc1cc(OCCCS(C)(=O)=O)cc(C)c1-c1cccc(COc2ccc3c(c2)OC[C@H]3CC(=O)O)c1 | 89 |  |  | Emax [3]: 108%
Cc1ccccc1-c1cccc(CNc2ccc(CCC(=O)O)cc2)c1 | 114 |  |  | 
Cc1ccccc1C#Cc1ccc(CCC(=O)O)cc1 | 100 | 631 | 67.6 | 
Cc1cc(Oc2ncc(C(F)(F)F)cc2Cl)ccc1CC1SC(=O)NC1=O (stereo not drawn) | 95 | 69.2 | 55 | 
O=C(O)CCc1ccc(NCc2cccc(Oc3ccccc3)c2)cc1 [GW9508] | 86 | 219 |  | 
Cc1cc(OCCOCCNc2ccc([N+](=O)[O-])c3nonc23)ccc1-c1cccc(COc2ccc(CCC(=O)O)c(F)c2)c1 |  |  |  | EC50 [1]: 187 nM; Kd [6]: 7.4 nM; Kd [7]: 4 nM
CCCCCCCCCCCC(=O)O [DODECANOATE] | 130 |  | 7940 | pKb [4]: 4.46; EC50 [8]: 759 nM; Emax [3]: 116%
O=C(O)CCc1ccc(OCc2ccccc2)cc1 [BENZYLOXYPHENYLPROPANOIC ACID] | 90 | 13800 |  | 
N#CCc1ccccc1C#Cc1ccc(CCC(=O)O)cc1 | 95 |  |  | 
